According to publication PMC4764993 (Canadian journal of physiology and pharmacology, 2015):

Biological target: MMP-9 (Homo sapiens, UniProt P14780)
Experiment: In-vitro MMP-9 cleavage assay of synthetic OPN-peptides
Type: biochemical
Settings: active MMP-9, 20:1 (w/w), 37 °C, 24 h; MS/MS identification of fragments
In short: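 Synthetic N-acetylated, C-amidated mouse OPN peptides, each spanning a candidate cleavage site mid-sequence, incubated with active MMP-9 at 20:1 (w/w) in 1× zymogram developing buffer, 37 °C, 24 h. Controls lacked enzyme or peptide. Reactions C18-desalted, then LC-MS/MS (5–45% acetonitrile over 20 min; MS resolution 70 000, MS2 17 500). Fragments compared against both controls.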

MMP-9, sequence (P14780 107-707 limits assumed, species assumed): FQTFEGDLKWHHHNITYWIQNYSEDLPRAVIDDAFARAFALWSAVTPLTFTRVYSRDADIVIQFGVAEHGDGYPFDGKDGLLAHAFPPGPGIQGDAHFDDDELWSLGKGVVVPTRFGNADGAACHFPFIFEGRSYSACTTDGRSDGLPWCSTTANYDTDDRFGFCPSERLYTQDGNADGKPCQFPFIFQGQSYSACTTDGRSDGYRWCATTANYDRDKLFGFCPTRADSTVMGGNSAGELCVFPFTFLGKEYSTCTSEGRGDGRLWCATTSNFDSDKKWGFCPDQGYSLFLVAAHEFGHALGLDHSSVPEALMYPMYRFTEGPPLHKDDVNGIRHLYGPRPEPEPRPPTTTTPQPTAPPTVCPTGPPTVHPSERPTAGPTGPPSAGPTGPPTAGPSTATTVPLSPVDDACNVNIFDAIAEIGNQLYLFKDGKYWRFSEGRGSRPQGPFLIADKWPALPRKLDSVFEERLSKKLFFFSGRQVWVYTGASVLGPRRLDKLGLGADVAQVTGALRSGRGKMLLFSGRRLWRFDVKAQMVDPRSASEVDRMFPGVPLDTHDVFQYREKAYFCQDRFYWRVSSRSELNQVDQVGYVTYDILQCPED

Substance | MMP-9 cleavage site(s) found in the synthetic peptide
Ac-SLDVIPVAQLLSMPSDQDNN-NH2 [LL fragment] | AQ and LL; position 193-194 and 195-196
Ac-NGRGDSLAYGLRSKSRSFQV-NH2 [GL fragment] | GL (position 151–152)
